The results in this text go back to ChEMBL document CHEMBL3098041, “Synthesis and anticancer evaluation of 3-substituted quinolin-4-ones and 2,3-dihydroquinolin-4-ones” (Bioorg Med Chem, 2014).

Molecules are shown by their SMILES.

A word on the IC50: it is the concentration at which inhibition is half-maximal.

Assay [1] deals with DU-145. Briefly: Cytotoxicity against human DU145 cells assessed as cell viability at 25 uM after 72 hrs by Alamar blue assay. The format is functional. As to conditions: DU-145, 72 h, read-out: Activity. The procedure, abridged:
(§1)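 Cells were grown in DMEM with 10% FBS at 37 °C, 5% CO2, humidified. Log-phase cells were seeded in 96-well plates at a fixed density and allowed to adhere for 24 h. Compound or vehicle-only control was added to duplicate wells at one fixed concentration for 72 h. Alamar Blue fluorescence was read (ex 555, em 585 nm) as % viability (0% = total growth inhibition). Assays were run in triplicate.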

Assay [2] deals with HT-29. The experiment in a line: Cytotoxicity against human HT-29 cells assessed as cell viability at 25 uM after 72 hrs by Alamar blue assay. The format is functional. The note with it: HT-29, 72 h, read-out: Activity. An outline of the steps:
as §1

The subject of assay [3] is MCF7. The experiment in a line: Cytotoxicity against human MCF7 cells assessed as cell viability at 25 uM after 72 hrs by Alamar blue assay. The format is functional. As to conditions: MCF7, 72 h, read-out: Activity. An outline of the steps:
as §1
A general note: Alamar Blue is a resazurin reagent that responds to reducing activity.

Assay [4] concerns A-431. The experiment in a line: Cytotoxicity against human A431 cells assessed as cell viability at 25 uM after 72 hrs by Alamar blue assay. As to conditions: A-431, 72 h, read-out: Activity. The assay is classed as functional. An outline of the steps:
as §1

The nature of assay [5]: Cytotoxicity against human H460 cells assessed as cell viability at 25 uM after 72 hrs by Alamar blue assay. The assay is classed as functional. As to conditions: NCI-H460, 72 h, read-out: Activity. The procedure, abridged: as §1
The subject of assay [6] is A-431. Briefly: Cytotoxicity against human A431 cells assessed as cell viability after 72 hrs by Alamar blue assay. The assay is classed as functional, cell-based. The note with it: A-431, 72 h. The procedure, abridged:
(§2)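 This was a dose–response Alamar Blue assay run in triplicate. Cells were kept in DMEM with 10% FBS (37 °C, 5% CO2, humidified). Log-phase cells were plated at a fixed density in 96-well plates and left to adhere for 24 h. Compound or vehicle was added to duplicate wells. After 72 h exposure, metabolic activity was measured by fluorescence (ex 555, em 585 nm).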

The test system of assay [7] is HT-29. Briefly: Cytotoxicity against human HT-29 cells assessed as cell viability after 72 hrs by Alamar blue assay. As to conditions: HT-29, 72 h. The format is functional, cell-based. The procedure, abridged:
as §2

The test system of assay [8] is DU-145. The experiment in a line: Cytotoxicity against human DU145 cells assessed as cell viability after 72 hrs by Alamar blue assay. The note with it: DU-145, 72 h. The format is functional, cell-based. The procedure, abridged:
as §2

Assay [9] deals with MCF7. Briefly: Cytotoxicity against human MCF7 cells assessed as cell viability after 72 hrs by Alamar blue assay. The assay is classed as functional, cell-based. The note with it: MCF7, 72 h. The procedure, abridged:
as §2

Assay [10] in a line: Cytotoxicity against human H460 cells assessed as cell viability after 72 hrs by Alamar blue assay. As to conditions: NCI-H460, 72 h. The assay is classed as functional, cell-based. An outline of the steps: as §2
The test system of the next assay is MRC5. Briefly: Cytotoxicity against human MRC5 cells assessed as cell viability after 72 hrs by Alamar blue assay. The assay is classed as cell-based. As to conditions: MRC5, 72 h. An outline of the steps: as §2

As for `COc1cc2c(c(OC)c1)C(=O)[C@@H](c1ccccc1)CN2`, the viability at 25 µM came to 95.4% in the assay on DU-145 [1]; 98.8% with HT-29 [2]; 83.6% with MCF7 [3]; 98.3% with A-431 [4]; 87.6% in assay [5].

Regarding `COc1cc(O)c2c(=O)c(-c3ccc(F)cc3)c[nH]c2c1`, the viability at 25 µM in the assay on DU-145 [1] was 43.4%; in the assay on HT-29 [2] it was 31.2%; in the assay on A-431 [4] it was 71.4%; in assay [5] it was 38.9%.

With `COc1cc(O)c2c(c1)NCC(c1ccccc1)C2=O` (stereo not given), the viability at 25 µM amounted to 81.6% with DU-145 [1]; 90.8% in the assay with HT-29 [2]; 83.2% with MCF7 [3]; 90.8% with A-431 [4]; 78% in assay [5].

On to `COc1cc(O)c2c(=O)c(-c3cccc(Br)c3)c[nH]c2c1`, for which the IC50 with A-431 [6] is 5.5 µM; in the assay with HT-29 [7], 3.6 µM; in the assay on DU-145 [8], 9.5 µM; in the assay on MCF7 [9], 21.9 µM; in assay [10], 9.2 µM; in the assay with MRC5 it was 6.7 µM. Also, the viability at 25 µM turned out to be 10% in the assay on DU-145 [1], 14.1% in the assay with HT-29 [2], 1% in the assay with A-431 [4] and 2% in [5].

On to `COc1cc(O)c2c(=O)c(-c3ccc(Br)cc3)c[nH]c2c1`, for which the viability at 25 µM in the assay with DU-145 [1] is 73.5%; with HT-29 [2], 29.2%; in the assay with MCF7 [3], 52.6%; in the assay with A-431 [4], 104%; in [5], 65.5%.

With `COc1cc(O)c2c(=O)c(-c3ccc(C)cc3)c[nH]c2c1`, the viability at 25 µM came out at 85.1% with DU-145 [1], 29.6% in the assay with HT-29 [2], 76.5% in the assay with A-431 [4] and 50.7% in assay [5].

In the case of `COc1ccc(C2CNc3cc(OC)cc(O)c3C2=O)cc1` (stereo not given), the viability at 25 µM in the assay with DU-145 [1] came to 106%; in the assay with HT-29 [2] it was 97.3%; in the assay with MCF7 [3], 85.7%; in the assay with A-431 [4] it was 108%; in [5], 94.1%.

On to `COc1cc(OC)c2c(=O)c(-c3cccc(Br)c3)c[nH]c2c1`, for which the viability at 25 µM in the assay on DU-145 [1] was found to be 71.8%; in the assay on HT-29 [2], 37.8%; in the assay on A-431 [4], 66.5%; in assay [5], 43.9%.

`COc1cc(OC)c2c(=O)c(-c3ccc(F)cc3)c[nH]c2c1`: the viability at 25 µM with DU-145 [1] was 88.7%; in the assay on HT-29 [2], 114%; with A-431 [4], 103%; in [5], 86%.

Consider `O=C1c2c(O)cc(O)cc2NCC1c1ccccc1` (stereo not given), for which the viability at 25 µM in the assay with DU-145 [1] came out at 83.1%; in the assay on HT-29 [2], 98.5%; in the assay on MCF7 [3], 121%; in the assay on A-431 [4], 98.5%; in assay [5], 74.5%.

For `COc1cc(OC)c2c(=O)c(-c3ccc(C)cc3)c[nH]c2c1`, the viability at 25 µM in the assay with DU-145 [1] came to 76.6%; with HT-29 [2], 102%; in the assay with A-431 [4], 89.9%; in assay [5], 53.8%.

Regarding `COc1cc(OC)c2c(=O)c(-c3ccc(Br)cc3)c[nH]c2c1`, the viability at 25 µM with DU-145 [1] came out at 74.8%; with HT-29 [2], 26.2%; in the assay on MCF7 [3] it was 35.3%; in the assay on A-431 [4], 69.1%; in assay [5], 33.5%.

Take `COc1ccc([C@H]2CNc3cc(OC)cc(OC)c3C2=O)cc1`: the viability at 25 µM came out at 91.1% with DU-145 [1]; 106% with HT-29 [2]; 85.1% with MCF7 [3]; 89.6% in the assay on A-431 [4]; 94.3% in assay [5].
